Test results published in the M2OR odorant receptor database.

How the values were obtained:
Conditions in all cases: stereoisomer not certain
OR10H3 (Homo sapiens) = target: T1, OR10H3 (Homo sapiens) (UniProt O60404)
T1 sequence (whole entry): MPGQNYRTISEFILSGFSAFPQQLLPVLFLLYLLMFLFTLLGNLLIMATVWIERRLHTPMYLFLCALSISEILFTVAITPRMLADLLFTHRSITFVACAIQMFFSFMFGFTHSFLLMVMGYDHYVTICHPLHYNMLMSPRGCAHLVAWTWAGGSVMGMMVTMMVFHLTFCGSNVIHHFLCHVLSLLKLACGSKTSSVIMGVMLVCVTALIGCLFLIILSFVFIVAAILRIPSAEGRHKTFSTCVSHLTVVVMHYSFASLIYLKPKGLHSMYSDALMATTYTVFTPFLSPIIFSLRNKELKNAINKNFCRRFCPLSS
Procedure, shortened: (§1)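 Whether a receptor–molecule pair is responsive (active) rests on the original authors' judgment that its measured signal was statistically different from baseline. Pairs without that judgment are non-responsive (inactive). Sources used varied assay methods, commonly transient luciferase assays in mammalian cell lines.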

OR10H4 (Homo sapiens) = target: T2, OR10H4 (Homo sapiens) (UniProt Q8NGA5)
T2 sequence (whole entry): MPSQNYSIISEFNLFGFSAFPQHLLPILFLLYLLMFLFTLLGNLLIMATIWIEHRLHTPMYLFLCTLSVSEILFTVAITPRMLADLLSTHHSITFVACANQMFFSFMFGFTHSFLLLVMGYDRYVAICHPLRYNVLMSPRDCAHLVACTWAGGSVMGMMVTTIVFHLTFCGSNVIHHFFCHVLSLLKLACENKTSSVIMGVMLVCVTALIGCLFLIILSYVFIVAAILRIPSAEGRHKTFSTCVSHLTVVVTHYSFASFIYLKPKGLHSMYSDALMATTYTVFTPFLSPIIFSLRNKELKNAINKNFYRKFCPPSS
Procedure, shortened: as §1

OR10H5 (Homo sapiens) = target: T3, OR10H5 (Homo sapiens) (UniProt Q8NGA6)
T3 sequence (whole entry): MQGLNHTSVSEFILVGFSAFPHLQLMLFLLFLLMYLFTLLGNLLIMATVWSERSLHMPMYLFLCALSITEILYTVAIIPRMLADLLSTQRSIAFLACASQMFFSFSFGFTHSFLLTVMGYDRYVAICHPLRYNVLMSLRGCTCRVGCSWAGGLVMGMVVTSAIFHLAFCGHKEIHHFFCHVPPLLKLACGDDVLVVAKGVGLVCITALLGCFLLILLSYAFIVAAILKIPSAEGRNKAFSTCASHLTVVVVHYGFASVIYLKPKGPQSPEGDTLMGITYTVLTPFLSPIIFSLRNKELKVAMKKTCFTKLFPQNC
Procedure, shortened: as §1

OR10J1 (Homo sapiens) = target: T4, OR10J1 (Homo sapiens) (UniProt P30954)
T4 sequence (whole entry): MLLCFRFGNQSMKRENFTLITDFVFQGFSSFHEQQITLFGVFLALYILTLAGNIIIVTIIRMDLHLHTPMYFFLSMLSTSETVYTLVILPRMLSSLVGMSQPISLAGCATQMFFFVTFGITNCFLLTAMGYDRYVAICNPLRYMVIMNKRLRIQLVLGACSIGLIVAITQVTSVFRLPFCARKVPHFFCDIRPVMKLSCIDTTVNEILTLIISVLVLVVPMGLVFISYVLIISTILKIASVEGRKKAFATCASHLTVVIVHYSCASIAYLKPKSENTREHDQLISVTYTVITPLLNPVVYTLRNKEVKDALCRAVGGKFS
Procedure, shortened: as §1

OR10J3 (Homo sapiens) = target: T5, OR10J3 (Homo sapiens) (UniProt Q5JRS4)
T5 sequence (whole entry): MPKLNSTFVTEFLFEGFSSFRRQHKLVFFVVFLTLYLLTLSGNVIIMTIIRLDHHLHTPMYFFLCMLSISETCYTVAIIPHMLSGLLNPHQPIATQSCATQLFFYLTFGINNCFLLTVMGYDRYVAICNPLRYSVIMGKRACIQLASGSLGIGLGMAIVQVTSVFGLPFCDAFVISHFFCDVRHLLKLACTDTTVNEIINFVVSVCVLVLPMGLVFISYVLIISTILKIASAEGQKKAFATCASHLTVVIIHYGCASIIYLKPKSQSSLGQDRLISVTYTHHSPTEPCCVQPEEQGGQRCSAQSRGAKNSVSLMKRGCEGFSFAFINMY
Procedure, shortened: as §1

OR10J5 (Homo sapiens) = target: T6, OR10J5 (Homo sapiens) (UniProt Q8NHC4)
T6 sequence (whole entry): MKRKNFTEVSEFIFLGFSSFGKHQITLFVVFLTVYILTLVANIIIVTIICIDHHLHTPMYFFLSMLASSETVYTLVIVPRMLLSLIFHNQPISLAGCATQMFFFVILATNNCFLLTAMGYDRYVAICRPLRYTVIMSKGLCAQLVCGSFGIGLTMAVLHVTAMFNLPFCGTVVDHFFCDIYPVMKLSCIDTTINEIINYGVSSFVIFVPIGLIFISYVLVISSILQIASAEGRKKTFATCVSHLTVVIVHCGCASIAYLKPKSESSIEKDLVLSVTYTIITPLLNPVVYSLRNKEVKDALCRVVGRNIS
Procedure, shortened: as §1

OR10K1 (Homo sapiens) = target: T7, OR10K1 (Homo sapiens) (UniProt Q8NGX5)
T7 sequence (whole entry): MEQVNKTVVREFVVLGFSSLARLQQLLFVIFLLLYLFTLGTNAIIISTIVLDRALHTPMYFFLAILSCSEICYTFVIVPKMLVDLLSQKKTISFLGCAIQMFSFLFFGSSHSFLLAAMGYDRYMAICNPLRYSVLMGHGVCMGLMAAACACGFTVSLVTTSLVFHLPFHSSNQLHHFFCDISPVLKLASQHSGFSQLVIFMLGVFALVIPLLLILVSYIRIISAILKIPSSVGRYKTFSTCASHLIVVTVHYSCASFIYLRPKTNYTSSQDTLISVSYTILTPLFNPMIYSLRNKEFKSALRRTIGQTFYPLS
Procedure, shortened: as §1

OR10K2 (Homo sapiens) = target: T8, OR10K2 (Homo sapiens) (UniProt Q6IF99)
T8 sequence (whole entry): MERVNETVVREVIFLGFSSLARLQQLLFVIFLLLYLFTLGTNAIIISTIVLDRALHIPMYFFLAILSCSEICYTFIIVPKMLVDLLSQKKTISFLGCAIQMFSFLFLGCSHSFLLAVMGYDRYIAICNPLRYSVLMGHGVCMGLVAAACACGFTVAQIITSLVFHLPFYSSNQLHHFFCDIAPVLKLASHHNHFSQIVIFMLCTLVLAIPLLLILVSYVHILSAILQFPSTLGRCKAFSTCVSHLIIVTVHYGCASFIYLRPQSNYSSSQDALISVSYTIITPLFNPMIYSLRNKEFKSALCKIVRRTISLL
Procedure, shortened: as §1

OR10P1 (Homo sapiens) = target: T9, OR10P1 (Homo sapiens) (UniProt Q8NGE3)
T9 sequence (whole entry): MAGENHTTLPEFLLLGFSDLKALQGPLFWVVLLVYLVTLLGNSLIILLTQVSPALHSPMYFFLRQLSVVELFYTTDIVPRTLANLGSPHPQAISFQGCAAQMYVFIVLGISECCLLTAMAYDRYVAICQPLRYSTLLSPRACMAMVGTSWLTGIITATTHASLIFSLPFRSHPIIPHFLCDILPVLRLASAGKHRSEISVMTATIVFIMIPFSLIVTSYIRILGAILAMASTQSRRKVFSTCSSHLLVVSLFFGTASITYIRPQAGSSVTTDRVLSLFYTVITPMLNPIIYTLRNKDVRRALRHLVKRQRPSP
Procedure, shortened: as §1

OR10Q1 (Homo sapiens) = target: T10, OR10Q1 (Homo sapiens) (UniProt Q8NGQ4)
T10 sequence (whole entry): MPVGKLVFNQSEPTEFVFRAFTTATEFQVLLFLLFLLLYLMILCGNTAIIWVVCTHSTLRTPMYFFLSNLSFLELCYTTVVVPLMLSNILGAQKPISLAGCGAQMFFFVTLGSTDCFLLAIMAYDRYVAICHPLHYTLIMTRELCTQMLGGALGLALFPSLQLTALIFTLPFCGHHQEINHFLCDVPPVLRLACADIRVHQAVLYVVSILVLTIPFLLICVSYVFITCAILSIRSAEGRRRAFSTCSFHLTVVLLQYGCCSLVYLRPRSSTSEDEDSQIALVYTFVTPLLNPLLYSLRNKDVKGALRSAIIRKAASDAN
Procedure, shortened: as §1

Measured: odorant receptor agonist call

CCCCCC(=O)C(C)C(C)=O (stereo not given)
inactive: OR10H3 (Homo sapiens) | OR10H4 (Homo sapiens) | OR10H5 (Homo sapiens) | OR10J1 (Homo sapiens) | OR10J3 (Homo sapiens) | OR10J5 (Homo sapiens) | OR10K1 (Homo sapiens) | OR10K2 (Homo sapiens) | OR10P1 (Homo sapiens) | OR10Q1 (Homo sapiens)
